D1 mod – allosterically modulates the human D1 dopamine receptor | B-score at 10 µM | 58,000 compounds, 5.9% hits | HEK293 D1, CRE-luciferase, dopamine EC30 potentiation; actives deviate in either direction;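 active = luminescence count or its row- and column-corrected plate score outside the 99.7% band of the plate's sample wells, on either side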
DAT uptake mod – modulates human dopamine transporter uptake under cocaine. B-score at 10 µM. Q01959. LLC-PK1 hDAT cells, [14C]-dopamine uptake with cocaine IC80; actives deviate in either direction. 110,000 compounds, 1.3% hits;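 active = Z score or B-score, a plate-position-corrected score, falls beyond the plate's 99.7% confidence bounds, in either direction; inactive = both scores lie inside the 99.7% bounds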;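 also: scored against the spread of the other compound wells on the same plate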
Target sequence (Q01959 whole entry, looked up): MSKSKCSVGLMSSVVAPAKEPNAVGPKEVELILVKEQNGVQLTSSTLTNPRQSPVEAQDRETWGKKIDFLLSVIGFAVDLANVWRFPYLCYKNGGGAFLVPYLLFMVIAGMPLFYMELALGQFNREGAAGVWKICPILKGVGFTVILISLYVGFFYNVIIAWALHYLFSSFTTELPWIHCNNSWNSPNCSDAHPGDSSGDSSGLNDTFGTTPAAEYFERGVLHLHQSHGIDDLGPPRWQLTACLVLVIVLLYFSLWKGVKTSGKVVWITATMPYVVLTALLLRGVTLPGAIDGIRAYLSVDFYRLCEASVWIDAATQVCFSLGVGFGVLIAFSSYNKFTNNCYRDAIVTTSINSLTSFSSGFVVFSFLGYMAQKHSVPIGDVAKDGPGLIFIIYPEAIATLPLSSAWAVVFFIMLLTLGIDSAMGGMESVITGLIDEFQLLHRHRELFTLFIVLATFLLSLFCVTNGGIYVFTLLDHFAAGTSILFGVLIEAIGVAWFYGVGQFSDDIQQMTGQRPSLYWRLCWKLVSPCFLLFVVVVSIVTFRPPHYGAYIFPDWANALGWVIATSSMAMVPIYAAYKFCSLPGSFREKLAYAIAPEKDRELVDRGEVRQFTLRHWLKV
AP ELISA ortho – alternative pathway complement inhibition, orthogonal assay | Human serum alternative complement pathway, LPS-coated ELISA, C3 deposition; tested in compound mixtures | inhibition, % at 5 µM | 62,000 compounds, 0.08% hits | AID 1235;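 active = inhibition above 30% in each of the two pooled mixtures holding the compound, so the lower value exceeds 30%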;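 also: 0% = serum in Mg-EGTA without compound and 100% = EDTA serum blank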
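Medium: diluted human serum in Mg2+-EGTA GVB++. Assay system: human serum complement alternative pathway, C3 deposition onto LPS. Also added: Plate-bound LPS. Technique: Anti-C3 ELISA, OD 450 nm. Measure: percent inhibition. Incubation: 1 h at 37 °C. Dosing: 5 µM each compound, pools of ten, 50 µM per pool.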
WNV protease inh – WNV NS2B-NS3 proteinase inhibition. WNV NS2B-NS3 protease, fluorogenic substrate Ex360/Em465; stronger effect = lower value. z-score (concentration not given with the values). 65,000 compounds, 0.18% hits. P06935; in the data active = z-score below about -3
D1 mod confirm – D1 receptor (human) allosteric modulation, confirmed; AID 642; 2,200 compounds, 88% hits; shares compounds with D1 mod; luminescence at 10 µM; HEK293 D1 CRE-luciferase, dopamine EC30 potentiation; stronger effect = higher value;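 active = luminescence in either of two replicates above the same-plate mean plus 3 SD of the low-dose dopamine control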
D1 ag no DA – D1 (human) signaling in absence of dopamine | shares compounds with D1 mod | HEK293 D1 CRE-luciferase, luminescence, no dopamine; stronger effect = higher value | luminescence at 10 µM | 1,900 compounds, 0.8% hits | AID 646; in the data active = luminescence above about 3900
Isoprot counter – alters isoproterenol CRE-luciferase response in HEK293 cells | luminescence at 10 µM | 2,200 compounds, 63% hits | shares compounds with D1 mod | HEK293 D1 CRE-luciferase, isoproterenol EC30 counter-screen; stronger effect = higher value;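 active = luminescence in either replicate above plate mean of wells with a partly effective reference agonist dose plus 3 SD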;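 also: isoproterenol raises cAMP through native beta-adrenoceptor Gs so signal bypasses D1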
* = called active by the depositor; x = not tested or not shown. The sample as a whole holds a higher share of hits than the screen did.

SMILES	D1 mod	DAT uptake mod	AP ELISA ortho	WNV protease inh	D1 mod confirm	D1 ag no DA	Isoprot counter
CCc1ccccc1N1CC(C(=O)O)CC1=O (stereo unspecified)	-0.4	-0.85	23	-1.4	x	x	x
COc1ccc2nc(-c3ccc(F)cc3)sc2c1	x	-0.65	x	x	x	x	x
CCOc1ccc(NC(=O)CSCc2cnn(-c3ccccc3)c2-n2cccc2)cc1	x	0.93	x	x	x	x	x
CCc1nc(N2CCOCC2)c(C#N)c2c1CCCC2	x	1.5	x	1.9	x	x	x
Cc1cc2nc(-c3ccco3)cc(C(F)(F)F)n2n1	32*	-0.012	9	-0.28	22332*	x	3868*
COc1ccc(-c2cc(C(N)=O)nc(N3CCCCCC3)n2)cc1	x	0.15	15	-0.81	x	x	x
CCN=C1SC(C(N)=O)CC(=O)N1CC (stereo unspecified)	6.3*	-0.34	7	0.64	10588*	1464	2864
CCCCCSc1nc2c(c(=O)[nH]c(=O)n2C)n1C(C)C	x	-0.05	6	0.95	x	x	x
O=C(NC1CC2CCCC(C1)N2S(=O)(=O)c1ccccc1)c1ccccc1 (stereo unspecified)	x	0.0021	22	-1.5	x	x	x
CCc1nc(N2CCCC(C)C2)c2oc3ccccc3c2n1 (stereo unspecified)	1.9	0.45	1	-0.45	x	x	x
NC1=NC(c2cn(-c3ccccc3)nc2-c2cccs2)n2c(nc3ccccc32)N1 (stereo unspecified)	4.3*	x	13	0.03	7380*	1336	2668
CCOc1nc(OCC)nc(N2CCC(C)CC2)n1	27*	0.51	-5	0.67	26964*	1528	6496*
C=CCN=C(NC#N)SCc1ccccc1Cl	7.4*	-0.58	15	-0.29	8148*	x	2628
CC(C)C1Cc2c(C#N)c(N)sc(=S)c2CO1 (stereo unspecified)	10*	-1.8	-5	0.16	21832*	1584	4256*
Cc1ccc(-n2c(SCC(=O)OC(C)C)nnc2-c2ccccn2)cc1	-0.72	0.7	8	2.3	x	x	x
COCCN1CN(S(=O)(=O)c2ccccc2)c2nc3ccccc3nc21	6.6*	-0.84	22	-0.43	9164*	1496	3088*
C=C(C)c1cccc(C(C)(C)NC(=O)Nc2ncccn2)c1	-0.93	0.73	-4	-0.82	x	x	x
CS(=O)(=O)c1nc(-c2ccccc2)cc(C(F)(F)F)n1	4.1*	x	13	-1.7	6308*	x	2188
Nc1nc(Nc2ccc(Cl)cc2Cl)nc(C(F)(F)F)n1	11*	-0.18	6	0.24	13920*	x	3436*
COc1ccc(C(=O)Nc2nnc(Cc3cccs3)s2)cc1OC	3*	-0.0061	6	-0.57	9388*	1740	4460
CC12CC(NC(=O)N1c1cccc(C(=O)N3CCN(c4ccccc4F)CC3)c1)c1ccccc1O2 (stereo unspecified)	3.5*	0.5	16	-0.51	4916	1480	2372
O=C(/C=C/c1c(Cl)cccc1Cl)n1cccn1	x	-0.036	x	x	x	x	x
CCCCSc1nc2c(cnn2-c2ccc(F)cc2)c(=O)[nH]1	7*	-0.0072	14	-0.45	7560*	1648	2732
CC1=C(C#N)C(c2cn(-c3ccccc3)nc2-c2cccs2)C(C#N)=C(C)N1	x	0.27	-6	-1.1	x	x	x
O=C(NC1CCCCC1)c1cnn2c(C(F)(F)F)cc(-c3ccco3)nc12	5.3*	-0.81	-5	1.5	6744*	1356	3856*
SMILES	D1 mod	DAT uptake mod	AP ELISA ortho	WNV protease inh	D1 mod confirm	D1 ag no DA	Isoprot counter
Cc1ccc(NC(=O)c2ccccc2)s1	-5.2*	0.24	-16	1	x	x	x
Cc1c(NC(=O)CN2C(=O)c3ccccc3C2=O)c(=O)n(-c2ccccc2)n1C	3.7*	-0.7	20	-0.74	4240	1472	2316
Cn1c(=O)c2c(-c3ccccc3)n(N3CCOCC3)cc2n(C)c1=O	3.3*	0.88	-10	0.87	6320*	1616	2720
COc1cc(OC)cc(C(C)=O)c1	8.5*	-0.026	7	2.2	24876*	1768	4388*
CC(C(=O)NCc1cccs1)N1C(=O)c2ccccc2C1=O (stereo unspecified)	x	-0.84	x	x	x	x	x
COCCCNC(=O)C1CCN(c2ncccn2)CC1	1.8*	-0.4	13	0.19	5220	1492	2332
Cc1ccc(N(CC(=O)NC2CCCC2)C(=O)c2c(C)noc2C)cc1C	x	-0.13	x	x	x	x	x
COc1cccc(N(C(=O)c2cccs2)c2nc3ccccc3s2)c1	7.6*	-1.1	1	1.3	7024*	x	2952*
Cc1c(-c2ccc(F)cc2)nc(N)c(C#N)c1-c1ccco1	5.8*	-0.52	-4	-0.24	8280*	x	2672
CCCCCCn1c(SCC(=O)OC)nc2c1c(=O)[nH]c(=O)n2C	4.7*	0.81	11	0.07	5408	1472	2984*
CCOc1ccccc1NC(=O)Cn1nnc(-c2ccc(OCC)c(OCC)c2)n1	29*	-0.025	-6	-0.65	19636*	1656	6380*
CCOC(=O)c1[nH]c2ccccc2c1NC(=O)c1ccc2c(c1)OCO2	1.5	0.0058	8	0.38	x	x	x
COC(=O)c1sc(=S)sc1C(=O)OC	3.3*	0.21	7	-1.2	8136*	1608	2764
COc1ccc(CNC(=O)c2ccc(N3CCC4(CC3)CC(c3ccc(Cl)cc3)=NO4)c(NC(=O)c3ccccc3)c2)cc1	x	-0.15	x	x	x	x	x
CC1CCCN(c2ncnc3c2cnn3-c2ccc(Cl)cc2)C1 (stereo unspecified)	x	0.0051	16	-1.4	x	x	x
O=C(OCC(F)(F)C(F)F)c1ccccc1C(=O)Oc1ccc(F)cc1F	-0.54	0.61	21	-0.17	x	x	x
Cc1nc(NCc2ccco2)c2oc3ccccc3c2n1	6*	x	7	-0.75	11576*	x	2960*
O=c1[nH]c2ccsc2c(=O)n1-c1ccc(F)cc1	0.2	0.046	7	-0.7	x	x	x
CCc1cc2cc(C(=O)N3CCN(c4ccccc4)CC3)sc2s1	x	-0.09	x	x	x	x	x
O=C(CSc1nnc(-c2ccccc2O)o1)Oc1ccc(OCc2ccccc2)cc1	0.48	-0.013	11	-0.87	x	x	x
CN1Cc2cc(C(=O)c3cc(Cl)cc(CSc4ncccn4)c3O)cnc2NC1=O	4.5*	-0.74	18	-0.96	8560*	x	4428*
COc1ccc(-c2nnc(SCC(=O)c3[nH]c(C)c(C(C)=O)c3C)o2)cc1	-1.7	-0.87	20	-0.46	x	x	x
CCCc1nc(S(=O)(=O)Cc2ccc(Cl)cc2Cl)n[nH]1	-1.6	-0.38	-21	0.34	x	x	x
COC(=O)c1ccc(CSc2nc3c(cnn3-c3ccccc3)c(=O)[nH]2)o1	6.5*	-2.2	x	1	12392*	1648	4400*

Source: PubChem
